In PubChem BioAssay:
Activity calls are given as the source filed them.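 The calls were made as follows, unless noted: active = NADPH fluorescence slope more negative than the mean of all samples by about 3 SD, 99.7% confidence; inactive = the rest.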

Legend:
[1] = inhibitors of TNFa-induced NFkB p65 translocation, primary screen, imaging, HUVEC, MLSMR starter and 10KST1 sets (AID 438;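 active = inhibition above 20% together with a positive visual image hit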;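 also: compound added about 3h40 before a 20 min TNFalpha stimulation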;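 as to inhibition: signal is the nuclear over cytoplasmic p65 intensity ratio per well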); settings: HUVEC TNFa-induced p65 nuclear translocation; cell count: measured here: nuclei count (cytotoxicity indicator), at 2.08 µM; inhibition: at 2 µM, stronger effect = higher value, 0% TNFa-plus-vehicle, 100% no-TNFa wells
[2] = reduction of polyQ htt aggregates in cells – imaging, exon1htt(103Q)mCFP cells, high-content imaging, primary screen (AID 483;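 active = visual image review flags a hit and inhibition of aggregation exceeds 20%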;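 also: compound exposure lasted 3 days before fixation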;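 as to nuclei count: percent of the per-plate median nuclei count of sample wells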); settings: exon1htt(103Q)mCFP cell line, aggregate imaging, at 2 µM; inhibition of aggregation: stronger effect = higher value; nuclei count: measured here: cell count, toxicity
[3] = endothelial E-selectin expression blockers – imaging, HUVEC, immunofluorescence, MLSMR starter and 10KST1 sets, primary screen (AID 487;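 active = visually confirmed hit in the image check and inhibition above 20%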;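 as to inhibition: signal is fraction of cell area covered by stained E-selectin grains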;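 as to nuclei count: 100% = median nuclei count of all wells on the same plate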); settings: HUVEC TNFalpha-induced E-selectin immunofluorescence imaging, at 2 µM; inhibition: stronger effect = higher value; nuclei count: measured here: cell number, toxicity
[4] = target: Voltage-gated potassium channel subunit beta-2 (Rattus norvegicus) (UniProt P62483); experiment: inhibitors of rat Kvbeta2 reductase activity – biochemical, NADPH fluorescence, primary screen (AID 622;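 active = fluorescence slope higher than the sample average by over 3 SD, cut at about -0.22 in these data, passing the limit was not always enough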;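 also: slope of raw intensity against log time taken from 70 to 1610 s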); settings: recombinant KvBeta, 4-cyanobenzaldehyde reduction, at 10 µM, stronger effect = higher value
[5] = target: Voltage-gated potassium channel subunit beta-2 (Rattus norvegicus) (UniProt P62483); experiment: enhancers of rat Kvbeta2 NADPH turnover – biochemical, NADPH fluorescence, primary screen (AID 623); settings: Recombinant KvBeta, NADPH fluorescence decrease slope, 10 min; at 10 µM; stronger effect = lower value;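 also: fluorescence intensity change per second fitted from 20 to 320 s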
[6] = target: Alpha-2C adrenergic receptor (Homo sapiens) (UniProt P18825); experiment: compounds altering alpha2C-coupled GIRK flux – cell-based, HEK293 alpha2C/GIRK1/2, thallium flux, primary screen (AID 624;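 active = fluorescence slope after compound addition differing from the mean of all screened samples at 99.7% confidence, in either direction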;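 also: slope of fluorescence ratio to pre-addition baseline per second over 15 to 24 s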); settings: thallium flux BTC fluorescence, at 10 µM, actives lie on both sides
[7] = inhibitors of larval lipid processing in zebrafish, primary screen, whole organism, PED6 fluorescence, gall bladder and intestine (AID 686;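 active = a full or partial loss of lipid-probe fluorescence in the fish gall bladder, intestine or both, judged by eye; inactive = no fluorescence loss, or compound toxic to the fish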;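 also: larvae 5 to 7 days old with five fish per well; signal comes from phospholipase A2 cleavage of quenched PED6 carried via bile; overnight exposure to compound and PED6 before scoring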); settings: Zebrafish larvae PED6 lipid processing, fluorescence scoring; screened at 20 µM (by protocol)
Summary of the method: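 Also added: quenched phospholipase substrate PED6, 100 nM final, ingested by larvae; System: zebrafish larvae, 5-7 d; Quantity: 5 larvae per well; Compound: 20 µM single dose; Schedule: overnight compound and PED6 incubation; Read-out: visual per-well fluorescence inhibition score; Measured by: By-eye fluorescence microscopy; Medium: E3.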

[8] = blockers of RIG-like receptor reporter activation – cell-based, Sendai virus stimulus, luciferase, 10K MLSCN set, TLR/RLR signaling modifier project, primary screen (AID 602276;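 active = inhibition at or above 50% at 10 µM; inactive = inhibition below 50%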;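 also: firefly luciferase from ISG56 promoter only with Renilla not read in this screen; 0% = Sendai virus plus DMSO and 100% = medium plus DMSO without virus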); settings: HEK293 RL24 IRF3 luciferase reporter, at 10 µM, stronger effect = higher value
[9] = TLR3 IRF3 reporter activation blockers – cell-based, poly I:C stimulus, luciferase, 10K MLSCN set, primary screen (AID 602277;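 active = inhibition of the reporter signal at or above 50%; inactive = inhibition below 50%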); settings: HEK293-TLR3 RL24 IRF3 luciferase reporter, at 10 µM, stronger effect = higher value

Chain of Alpha-2C adrenergic receptor (Homo sapiens) (P18825 whole entry, looked up): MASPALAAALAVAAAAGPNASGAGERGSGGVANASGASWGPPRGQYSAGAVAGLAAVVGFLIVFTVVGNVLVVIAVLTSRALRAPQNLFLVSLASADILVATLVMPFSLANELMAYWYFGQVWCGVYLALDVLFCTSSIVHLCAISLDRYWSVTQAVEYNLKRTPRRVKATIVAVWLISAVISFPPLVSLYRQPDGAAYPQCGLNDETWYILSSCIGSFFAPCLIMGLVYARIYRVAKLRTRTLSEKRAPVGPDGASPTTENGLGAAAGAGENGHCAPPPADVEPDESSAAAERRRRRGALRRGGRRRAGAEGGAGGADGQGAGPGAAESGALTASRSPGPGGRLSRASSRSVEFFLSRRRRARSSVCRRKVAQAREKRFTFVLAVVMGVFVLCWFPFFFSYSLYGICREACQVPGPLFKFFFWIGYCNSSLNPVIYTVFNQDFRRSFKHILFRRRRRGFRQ
Chain of Voltage-gated potassium channel subunit beta-2 (Rattus norvegicus) (P62483 whole entry, looked up): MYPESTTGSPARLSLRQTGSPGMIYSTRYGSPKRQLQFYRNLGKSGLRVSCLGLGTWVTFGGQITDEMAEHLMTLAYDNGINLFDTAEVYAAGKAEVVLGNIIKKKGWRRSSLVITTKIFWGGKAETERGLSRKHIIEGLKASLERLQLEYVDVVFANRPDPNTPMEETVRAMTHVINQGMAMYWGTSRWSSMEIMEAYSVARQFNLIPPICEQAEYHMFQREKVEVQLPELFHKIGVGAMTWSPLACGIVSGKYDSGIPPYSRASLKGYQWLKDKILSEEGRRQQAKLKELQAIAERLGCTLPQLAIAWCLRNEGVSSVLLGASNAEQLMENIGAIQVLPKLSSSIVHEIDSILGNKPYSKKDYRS

Row | Compound | cell count [1] | inhibition [1] | inhibition of aggregation [2] | nuclei count [2] [%] | inhibition [3] | nuclei count [3] [%] | fluorescence slope [4] | NADPH fluorescence slope [5] | slope [6] | outcome [7] | inhibition [8] | inhibition [9]
1 | Cc1nc2cc(NC(=O)N3c4ccccc4CC3C)ccc2o1 (stereo not given) | 574 | -2.2% (inactive) | 7.4% (inactive) | 56.2 | -10.4% (inactive) | 96.8 | -0.394 (inactive) | -5.4e-05 (inactive) | 0.00476 (inactive) | inactive | 1.7% (inactive) | -4% (inactive)
2 | O=C(Cn1[nH]c(=O)c2ccccc2c1=O)OCC(=O)N1CCCc2ccccc21 | 335 | 4.2% (inactive) | -9% (inactive) | 98.2 | -37% (inactive) | 117 | -0.389 (inactive) | -6e-05 (inactive) | 0.00579 (inactive) | inactive | 8.5% (inactive) | 10.3% (inactive)
3 | CCN(CC)S(=O)(=O)c1cccc(-c2nnc(SCCOc3ccccc3C)o2)c1 | 356 | 0.4% (inactive) | -13.5% (inactive) | 95.4 | 3.8% (inactive) | 114 | -0.458 (inactive) | -8e-05 (inactive) | 0.00732 (inactive) | inactive | 9.64% (inactive) | -24.4% (inactive)
4 | CCCC(=O)Nc1ccc(C(=O)O)cc1NC(=O)CCC | 442 | -4.3% (inactive) | -9.3% (inactive) | 104 | 39.4% (inactive) | 89.9 | -0.441 (inactive) | -5e-05 (inactive) | 0.00422 (inactive) | inactive | 12.9% (inactive) | 15.5% (inactive)
5 | CC(C(=O)NC(=O)NC1CCCCC1)N1CCN(c2ccccn2)CC1 (stereo not given) | 611 | -16.9% (inactive) | 8.1% (inactive) | 107 | 0.2% (inactive) | 134 | -0.397 (inactive) | -4.4e-05 (inactive) | 0.00612 (inactive) | inactive | 5.51% (inactive) | 9.31% (inactive)
6 | Cc1cc(=O)n2[nH]c(-c3ccc(Cl)cc3)cc2n1 | 540 | -2.9% (inactive) | 0% (inactive) | 87.6 | 46.6% (inactive) | 69.3 | -0.42 (inactive) | -3.9e-05 (inactive) | 0.0052 (inactive) | inactive | -16.8% (inactive) | -40.2% (inactive)
7 | Cc1ccc2cc(C(c3nnnn3C3CCCC3)N3CCN(c4ccc(F)cc4)CC3)c(=O)[nH]c2c1 (stereo not given) | 586 | 7.2% (inactive) | -4.3% (inactive) | 99.8 | -31.9% (inactive) | 130 | -0.372 (inactive) | -4.7e-05 (inactive) | 0.00624 (inactive) | inactive; toxic | 23.2% (inactive) | 34.2% (inactive)
8 | CC(C)(C)NS(=O)(=O)c1ccc(CCC(=O)O)cc1 | 395 | 4.2% (inactive) | -0.1% (inactive) | 82.6 | -68.6% (inactive) | 110 | -0.456 (inactive) | -4.3e-05 (inactive) | 0.00422 (inactive) | inactive | 9.55% (inactive) | 4.51% (inactive)
9 | COC(=O)CCn1nnc(-c2ccc(C)cc2)n1 | 390 | 7.6% (inactive) | -4.9% (inactive) | 110 | -24.9% (inactive) | 108 | -0.341 (inactive) | -4.2e-06 (inactive) | 0.00816 (inactive) | inactive | 21.3% (inactive) | 24.4% (inactive)
10 | O=C(O)CCc1ccc(-c2ccc(F)cc2)n1CCC(=O)O | 422 | 1.8% (inactive) | -12.9% (inactive) | 118 | -140% (inactive) | 120 | -0.427 (inactive) | -5.7e-05 (inactive) | 0.00497 (inactive) | inactive; toxic | 15.3% (inactive) | 19.9% (inactive)
